This is a sample that favours compounds with a hit; in the whole collection about 2.3% have one here.
TRPC6 activator: activators of mouse TRPC6 channel; Q61143; HEK293-TRPC6 membrane potential dye fluorescence; active compounds read high; B-score at 10 µM; hit rate 0.13% among 310,000; AID 2550;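 active = B-score of the integrated fluorescence ratio above library mean plus 3 SD, and starting fluorescence ratio within library mean plus 5 SD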;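 note: higher score means more depolarization so channel activation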
Target sequence (Q61143 whole entry, looked up): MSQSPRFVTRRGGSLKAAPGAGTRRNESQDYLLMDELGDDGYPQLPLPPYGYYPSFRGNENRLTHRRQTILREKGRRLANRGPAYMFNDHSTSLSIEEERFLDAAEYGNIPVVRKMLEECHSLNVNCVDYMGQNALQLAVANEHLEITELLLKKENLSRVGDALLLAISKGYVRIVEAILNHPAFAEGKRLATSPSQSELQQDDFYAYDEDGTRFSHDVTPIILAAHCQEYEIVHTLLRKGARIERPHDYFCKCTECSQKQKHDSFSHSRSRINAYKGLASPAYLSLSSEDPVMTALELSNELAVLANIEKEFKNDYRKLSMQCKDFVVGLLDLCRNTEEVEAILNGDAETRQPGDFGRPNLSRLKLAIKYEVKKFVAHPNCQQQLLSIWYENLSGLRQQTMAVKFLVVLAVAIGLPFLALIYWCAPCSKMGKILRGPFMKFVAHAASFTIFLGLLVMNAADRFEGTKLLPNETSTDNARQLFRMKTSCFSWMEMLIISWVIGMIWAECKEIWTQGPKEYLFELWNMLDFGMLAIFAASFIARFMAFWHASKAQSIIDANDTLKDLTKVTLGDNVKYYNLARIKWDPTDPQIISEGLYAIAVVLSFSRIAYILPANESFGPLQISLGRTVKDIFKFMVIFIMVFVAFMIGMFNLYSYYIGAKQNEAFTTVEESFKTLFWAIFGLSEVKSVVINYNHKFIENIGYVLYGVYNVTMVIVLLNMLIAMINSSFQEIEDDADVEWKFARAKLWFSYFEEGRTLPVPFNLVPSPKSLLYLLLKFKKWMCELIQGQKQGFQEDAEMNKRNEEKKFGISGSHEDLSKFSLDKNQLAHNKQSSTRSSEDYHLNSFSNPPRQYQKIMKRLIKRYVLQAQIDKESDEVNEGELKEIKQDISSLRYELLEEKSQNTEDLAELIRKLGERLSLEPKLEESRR
TRPC4 agonist: TRPC4 (mouse) channel activation. Q9QUQ5. HEK293 TRPC4beta/mu-opioid, Fluo4 calcium fluorescence; active compounds read high. B-score at 10 µM. hit rate 0.49% among 310,000. AID 2237;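 active = B-score above 5 SD of library B-scores, and initial fluorescence ratio not above library mean plus 5 SD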;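 note: positive B-score marks a calcium rise read as TRPC4 activation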
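Assay system: HEK293 stable line with TRPC4beta plus mu-opioid receptor; schedule: 45 min room-temperature Fluo4 loading, 110 s read; technique: kinetic Fluo4 calcium fluorescence; evaluation: integrated baseline-normalised fluorescence ratio, converted to per-well B score; controls: buffer (low) and maximal DAMGO (high)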
TRPC4 block: inhibitors of mouse TRPC4 channel. HEK293 TRPC4beta/mu-opioid, DAMGO-evoked Fluo4 calcium flux; active compounds read low. B-score at 10 µM. hit rate 0.39% among 300,000. AID 2247;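 active = B-score over 3 SD under the library average, no early fluorescence shift, positive overall ratio signal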
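test system = HEK293 cells with stable TRPC4beta plus mu-opioid receptor expression | detection = Fluo4 Ca2+ flux fluorescence | read-out = integrated fluorescence ratio relative to baseline, converted to per-well B score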
TRPC4 PAM: allosteric potentiators of mouse TRPC4 channel. B-score at 10 µM. AID 2227. HEK293 TRPC4beta/mu-opioid, DAMGO EC20, Fluo-4 Ca2+ flux; active compounds read high. Q9QUQ5. hit rate 0.42% among 310,000;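 active = B-score of calcium response area above 5 SD of library B-scores, with initial fluorescence ratio within 5 SD of library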;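 note: B-score of integrated fluorescence ratio over time as area under calcium response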
TRPC6 inh: mouse TRPC6 channel inhibition. HEK293-TRPC6, membrane potential dye, ACh-evoked depolarization; active compounds read low. B-score at 10 µM. hit rate 1.1% among 310,000;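 active = B-score under library mean minus 3 SD, initial fluorescence not abnormally high, positive integrated signal ratio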;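 note: B-score derived from integrated fluorescence ratio over the kinetic read; more negative B-score means stronger inhibition of depolarization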
HEK293 MPD ctr: parental HEK293 nonspecific activity of TRPC6 modulators | shares compounds with TRPC6 inh | membrane potential dye fluorescence | membrane potential signal change, % at 10 µM | hit rate 51% among 2,400 | AID 488924;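 active = membrane potential signal moves up or down beyond 5 SD from buffer-only wells, on both duplicate plates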
HEK293 MPD ctr 2: second counter-screen for TRPC6 modulators: effect in parental HEK293 cells; shares compounds with TRPC6 inh; membrane potential dye fluorescence; after compound, maximal acetylcholine stimulation; inhibition, % at 10 µM; hit rate 14% among 2,400; AID 488926;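 active = membrane potential signal drops by more than 5 SD from the mean control signal, in both duplicate plates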;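 note: plate controls were acetylcholine ECmax control wells for no effect and buffer only wells for full effect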
TRPC4 ctr mod: mouse TRPC4 off-target activity of TRPC6 modulators. percent change from control (negative = decrease, positive = increase), % at 10 µM. AID 488927. HEK293 TRPC4/mu-opioid, membrane potential fluorescence. hit rate 69% among 2,400. shares compounds with TRPC6 inh;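 active = membrane potential signal moved up or down beyond 5 SD of buffer control wells, in both duplicate plates, actives on both sides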;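 note: plate controls were assay buffer wells for no effect and DAMGO maximal-effect wells for full effect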
TRPC4 ctr inh 2: second check of whether TRPC6 modulators also affect mouse TRPC4. shares compounds with TRPC6 inh. HEK293 TRPC4/mu-opioid, membrane potential dye fluorescence; stimulated with maximal-effect DAMGO. inhibition, % at 10 µM. hit rate 55% among 2,400. AID 488928;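 active = drop in membrane potential signal beyond 5 SD of the control wells in both duplicate plates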;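 note: TRPC4 counter screen for TRPC6 hits run under conditions tuned for TRPC6 not TRPC4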
TRPC6 block conf: confirmation of mouse TRPC6 inhibitors; inhibition, % at 10 µM; AID 488960; shares compounds with TRPC6 inh; hit rate 43% among 3,300; HEK293-TRPC6, membrane potential dye, ACh-evoked depolarization;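 active = fluorescence ratio falls more than 5 SD below the full-stimulation control mean, in both duplicate runs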;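 note: integrated fluorescence ratio of peak minus minimum over baseline after agonist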
TRPC6 act conf: mouse TRPC6 activator confirmation; shares compounds with TRPC6 inh; HEK293-TRPC6 membrane potential dye fluorescence, FDSS; activation, % at 10 µM; hit rate 11% among 2,800; AID 488961;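 active = ratio signal rise beyond 5 SD above unstimulated control wells' mean, seen in both duplicate runs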;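 note: plate controls were buffer EC0 wells for no effect and acetylcholine ECmax response for full effect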
* hit, by the source's call.

For CCc1nc(Nc2ccncc2)c2oc3ccccc3c2n1 the results were TRPC6 activator inactive, TRPC4 agonist inactive, TRPC4 block inactive, TRPC4 PAM inactive, TRPC6 inh -5.7*, HEK293 MPD ctr inactive, HEK293 MPD ctr 2 76%*, TRPC4 ctr mod -8.0%*, TRPC4 ctr inh 2 inactive, TRPC6 block conf inactive and TRPC6 act conf inactive.
CCOC(=O)Cc1cnc(NC(=O)CSc2nc(C(C)C)cc(=O)[nH]2)s1 was read as TRPC6 activator inactive, TRPC4 agonist inactive, TRPC4 block inactive, TRPC4 PAM inactive and TRPC6 inh inactive.
CC(C)=NOCC(=O)Nn1c(COc2c(C)cccc2C)nc2ccccc2c1=O was read as TRPC6 activator inactive, TRPC4 agonist inactive, TRPC4 block inactive, TRPC4 PAM inactive and TRPC6 inh inactive.
`COc1ccc(C(=O)N/C(=C\c2ccccc2)C(=O)NCc2cccnc2)cc1` gave TRPC6 activator inactive, TRPC4 agonist inactive, TRPC4 block inactive, TRPC4 PAM inactive and TRPC6 inh inactive.
For COc1ccc(-n2c(-c3ccc(Br)cc3)c[n+]3c2SC(C)C3)cc1 (stereo not given) the results were TRPC6 activator inactive, TRPC4 agonist inactive, TRPC4 block inactive, TRPC4 PAM inactive, TRPC6 inh -5.9*, HEK293 MPD ctr -142%*, HEK293 MPD ctr 2 80%*, TRPC4 ctr mod -21%*, TRPC4 ctr inh 2 42%*, TRPC6 block conf 48%* and TRPC6 act conf inactive.
Screening Cc1cc(N2CCC(N(C)C3CCCC3)CC2)nc2cc(O)ccc12 returned TRPC6 activator inactive, TRPC4 agonist inactive, TRPC4 block inactive, TRPC4 PAM inactive, TRPC6 inh -6.7*, HEK293 MPD ctr -282%*, HEK293 MPD ctr 2 inactive, TRPC4 ctr mod -54%*, TRPC4 ctr inh 2 47%*, TRPC6 block conf 43%* and TRPC6 act conf inactive.
`CC1COC(C)(CC(=O)NN2C(=O)c3ccccc3C2=O)O1` (stereo not given) gave TRPC6 activator inactive, TRPC4 agonist inactive, TRPC4 block inactive, TRPC4 PAM inactive and TRPC6 inh inactive.
O=C(NNS(=O)(=O)c1ccc(F)cc1)C1CCN(Cc2cccc(F)c2)CC1 was read as TRPC6 activator inactive, TRPC4 agonist inactive, TRPC4 block inactive, TRPC4 PAM inactive, TRPC6 inh -5*, HEK293 MPD ctr inactive, HEK293 MPD ctr 2 inactive, TRPC4 ctr mod inactive, TRPC4 ctr inh 2 inactive, TRPC6 block conf inactive and TRPC6 act conf inactive.
COc1cc(NC(N)=S)c(OC)cc1Cl was read as TRPC6 activator inactive, TRPC4 agonist inactive, TRPC4 block inactive, TRPC4 PAM inactive and TRPC6 inh inactive.
Screening Cc1cc(C(=O)CN2C(=O)NC(CC(C)C)C2=O)c(C)n1-c1ccccc1F (stereo not given) returned TRPC6 activator inactive, TRPC4 agonist inactive, TRPC4 block inactive, TRPC4 PAM inactive and TRPC6 inh inactive.
Screening Cc1cc(C)c(S(=O)(=O)c2c(C)cccc2C)c(OCC(C)C)n1 returned TRPC6 activator inactive, TRPC4 agonist inactive, TRPC4 block inactive, TRPC4 PAM inactive and TRPC6 inh inactive.
`Cc1cc(C)nc(NC(=NCCc2c[nH]c3ccccc23)NC(=O)Nc2ccc(Cl)cc2)n1` gave TRPC6 activator inactive, TRPC4 agonist inactive, TRPC4 block inactive, TRPC4 PAM inactive and TRPC6 inh inactive.
`CCCCn1c(NCc2ccc3c(c2)OCO3)nc2ccccc21` gave TRPC6 activator inactive, TRPC4 agonist inactive, TRPC4 block inactive, TRPC4 PAM inactive, TRPC6 inh -5.2*, HEK293 MPD ctr inactive, HEK293 MPD ctr 2 inactive, TRPC4 ctr mod inactive, TRPC4 ctr inh 2 88%*, TRPC6 block conf 40%* and TRPC6 act conf inactive.
Screening COc1ccc([C@@H]2[C@@H]3C(=O)N(C(C)(C)C)C(=O)[C@@H]3[C@]3(Cc4ccccc4)C(=O)N(c4ccc(Br)cc4)C(=O)N23)cc1 returned TRPC6 activator inactive, TRPC4 agonist inactive, TRPC4 block inactive, TRPC4 PAM inactive, TRPC6 inh -6.1*, HEK293 MPD ctr inactive, HEK293 MPD ctr 2 inactive, TRPC4 ctr mod inactive, TRPC4 ctr inh 2 inactive, TRPC6 block conf inactive and TRPC6 act conf inactive.
For COc1ccccc1-c1ccc(/C=C2\C=CC(=O)O2)o1 the results were TRPC6 activator 31*, TRPC4 agonist inactive, TRPC4 block inactive, TRPC4 PAM inactive, TRPC6 inh inactive, HEK293 MPD ctr 706%*, HEK293 MPD ctr 2 inactive, TRPC4 ctr mod 204%*, TRPC4 ctr inh 2 inactive, TRPC6 block conf inactive and TRPC6 act conf 121%*.
CCOC(=O)c1c(NC(=O)CSc2ncccn2)sc2c1CCN(Cc1ccccc1)C2 was read as TRPC6 activator inactive, TRPC4 agonist inactive, TRPC4 block inactive, TRPC4 PAM inactive, TRPC6 inh -5.5*, HEK293 MPD ctr inactive, HEK293 MPD ctr 2 inactive, TRPC4 ctr mod -20%*, TRPC4 ctr inh 2 35%*, TRPC6 block conf inactive and TRPC6 act conf inactive.
CCOC(=O)C1(CCOC)CCN(C(=O)Cc2ccc3ccccc3c2)CC1 was read as TRPC6 activator inactive, TRPC4 agonist inactive, TRPC4 block inactive, TRPC4 PAM inactive and TRPC6 inh inactive.
`CC[n+]1c(/C=C/Nc2ccccc2)oc2ccccc21` gave TRPC6 activator inactive, TRPC4 agonist inactive, TRPC4 block inactive, TRPC4 PAM inactive, TRPC6 inh -7.3*, HEK293 MPD ctr -169%*, HEK293 MPD ctr 2 76%*, TRPC4 ctr mod -44%*, TRPC4 ctr inh 2 82%*, TRPC6 block conf 69%* and TRPC6 act conf inactive.

Compound activity: PubChem, Johns Hopkins Ion Channel Center
